Experimental data reported in ChEMBL document CHEMBL1811846, “Synthesis and biological activity of naphthyl-substituted (B-ring) benzophenone derivatives as novel non-nucleoside HIV-1 reverse transcriptase inhibitors” (Bioorg Med Chem, 2011).

What was measured:
[1] = tested on: Human immunodeficiency virus 1; assay: Antiviral activity against HIV1 A17 expressing reverse transcriptase K103N/Y181C double mutant infected in human C8166 cells assessed as protection against virus-induced cytopathogenicity after 3 days by measuring syncytia under inverted microscope; type: functional, organism-based; settings: Human immunodeficiency virus 1, A17, C8166, 72 h
Procedure, shortened: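 C8166 cells (4 × 10⁵/mL) infected with HIV-1 A17 at MOI 0.06 in the presence of various compound concentrations. AZT and GW678248 served as drug controls. After 3 days of culture, syncytia (multinucleated giant cells) were scored under an inverted microscope. EC₅₀ was calculated as the concentration blocking syncytium formation by 50%.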

[2] = tested on: Human immunodeficiency virus 1; assay: Antiviral activity against wild-type HIV1 3B infected in human C8166 cells assessed as protection against virus-induced cytopathogenicity after 3 days by measuring syncytia under inverted microscope; type: functional, organism-based; settings: Human immunodeficiency virus 1, 3B, C8166, 72 h
Procedure, shortened: (§1)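 C8166 cells at 4 × 10⁵/mL infected at M.O.I. 0.06 in the presence of serial compound concentrations, with AZT and GW678248 as drug controls. After 3 days of culture, syncytia (multinucleated giant cells) counted under an inverted microscope. EC₅₀ is the concentration blocking syncytium formation by 50%.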

[3] = Selectivity index, ratio of CC50 for human C8166 cells to EC50 for HIV1 3B infected in human C8166 cells; type: toxicity, cell-based; settings: HIV-1 3B infected C8166 cells, read-out: Ratio CC50/EC50
Procedure, shortened: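 Calculated as CC₅₀ (MTT viability of uninfected C8166 cells) divided by EC₅₀ against HIV-1 IIIB (syncytium scoring in C8166 cells, M.O.I. 0.06, 3 days).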

[4] = Cytotoxicity against human C8166 cells by MTT colorimetric assay; type: cell-based
Procedure, shortened: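 Uninfected C8166 cells exposed to compounds; viability read by MTT colorimetric assay at absorbance 570/630 nm. CC₅₀ is the concentration reducing viability by 50%.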

[5] = tested on: Human immunodeficiency virus 2; assay: Antiviral activity against HIV-2 ROD infected in human C8166 cells assessed as protection against viral cytopathogenicity after 3 days by measuring syncytia under inverted microscope; type: functional, organism-based; settings: Human immunodeficiency virus 2, ISOLATE ROD, C8166, 72 h; procedure, shortened: as §1

Row | Structure (SMILES) | EC50 [1] [µM] | EC50 [2] [µM] | selectivity ratio [3] | CC50 [4] [µM] | EC50 [5] [µM]
1 | Cc1cc(S(N)(=O)=O)ccc1NC(=O)COc1ccc2ccccc2c1C(=O)c1ccccc1 | 9.6 | 0.0527 | 642 | 33.8 | –
2 | Cc1cccc(C(=O)c2c(OCC(=O)Nc3ccc(S(N)(=O)=O)cc3C)ccc3ccccc23)c1 | 2.4 | 0.0135 | 2990 | 40.4 | 28.3
3 | Cc1cc(S(N)(=O)=O)ccc1NC(=O)COc1ccc2ccccc2c1C(=O)c1cccc(Cl)c1 | 9.5 | 0.0338 | 1110 | 37.4 | 34.5
4 | Cc1cc(C)cc(C(=O)c2c(OCC(=O)Nc3ccc(S(N)(=O)=O)cc3C)ccc3ccccc23)c1 | 8.4 | 0.0078 | 5040 | 39.1 | 45.4
5 | Cc1ccc(C)c(C(=O)c2c(OCC(=O)Nc3ccc(S(N)(=O)=O)cc3C)ccc3ccccc23)c1 | 7.6 | 0.0116 | 4090 | 47.5 | 30.3
6 | Cc1ccc(C(=O)c2c(OCC(=O)Nc3ccc(S(N)(=O)=O)cc3C)ccc3ccccc23)c(C)c1 | 7.9 | 0.139 | 183 | 25.5 | –
7 | Cc1ccc(C(=O)c2c(OCC(=O)Nc3ccc(S(N)(=O)=O)cc3C)ccc3ccccc23)cc1C | 12.3 | 0.609 | 54.2 | 33 | –
8 | Cc1cc(S(N)(=O)=O)ccc1NC(=O)COc1ccc2ccccc2c1C(=O)c1cc(Cl)cc(Br)c1 | 7.5 | 0.0271 | 1350 | 36.6 | –
9 | Cc1cc(S(N)(=O)=O)ccc1NC(=O)COc1ccc2ccccc2c1C(=O)c1cc(Cl)cc(C#N)c1 | 2.1 | 0.0048 | 10300 | 49.4 | 23.6
10 | Cc1cc(S(N)(=O)=O)ccc1NC(=O)COc1ccc2cc(Br)ccc2c1C(=O)c1ccccc1 | 25.8 | 4.61 | 6.3 | 29.2 | 27.7
11 | Cc1cccc(C(=O)c2c(OCC(=O)Nc3ccc(S(N)(=O)=O)cc3C)ccc3cc(Br)ccc23)c1 | 3.4 | 2.3 | 2.9 | 6.8 | –
12 | Cc1cc(S(N)(=O)=O)ccc1NC(=O)COc1ccc2cc(Br)ccc2c1C(=O)c1cccc(Cl)c1 | 3.9 | 1.67 | 4.1 | 6.8 | –
13 | Cc1cc(S(N)(=O)=O)ccc1NC(=O)COc1ccc2cc(Br)ccc2c1C(=O)c1cccc(F)c1 | 9.7 | 9.17 | 2.7 | 24.5 | 6
14 | Cc1cc(C)cc(C(=O)c2c(OCC(=O)Nc3ccc(S(N)(=O)=O)cc3C)ccc3cc(Br)ccc23)c1 | 7.8 | 4.42 | 7 | 31 | 29.8
15 | Cc1ccc(C(=O)c2c(OCC(=O)Nc3ccc(S(N)(=O)=O)cc3C)ccc3cc(Br)ccc23)c(C)c1 | 33.1 | 23.6 | 2.6 | 61.4 | –
16 | Cc1ccc(C)c(C(=O)c2c(OCC(=O)Nc3ccc(S(N)(=O)=O)cc3C)ccc3cc(Br)ccc23)c1 | 20.7 | 2.64 | 5.3 | 14 | –
17 | Cc1ccc(C(=O)c2c(OCC(=O)Nc3ccc(S(N)(=O)=O)cc3C)ccc3cc(Br)ccc23)cc1C | 28.2 | 31.9 | 2.7 | 85.2 | –
18 | Cc1cc(S(N)(=O)=O)ccc1NC(=O)COc1ccc2cc(Br)ccc2c1C(=O)c1cc(Cl)cc(Br)c1 | 10.2 | 7.57 | 3.8 | 28.5 | 11.1
19 | Cc1cccc(C(=O)c2c(OCC(=O)Nc3ccc(S(N)(=O)=O)cc3C)ccc3cc(C#N)ccc23)c1 | 10.4 | 0.791 | 19.2 | 15.2 | –
20 | Cc1cc(S(N)(=O)=O)ccc1NC(=O)COc1ccc2cc(C#N)ccc2c1C(=O)c1cccc(Cl)c1 | 20.6 | 2.05 | > 183 | > 374 | –
21 | Cc1ccc(C(=O)c2c(OCC(=O)Nc3ccc(S(N)(=O)=O)cc3C)ccc3cc(C#N)ccc23)cc1C | 97.3 | 86.3 | > 4.4 | > 379 | –
22 | Cc1cc(C)cc(C(=O)c2c(OCC(=O)Nc3ccc(S(N)(=O)=O)cc3C)ccc3cc(C#N)ccc23)c1 | 16.3 | 1.78 | 72 | 128 | –
23 | Cc1cc(S(N)(=O)=O)ccc1NC(=O)COc1ccc(Cl)cc1C(=O)c1cc(Cl)cc(C#N)c1 | 0.0014 | – | > 563000 | > 387 | 2.1
24 | Cc1cn([C@H]2C[C@H](N=[N+]=[N-])[C@@H](CO)O2)c(=O)[nH]c1=O [ZIDOVUDINE] | 0.023 | – | 422000 | 5400 | 0.039
